The record followed here is ChEMBL document CHEMBL5154645, “Potent Anti-SARS-CoV-2 Activity by the Natural Product Gallinamide A and Analogues via Inhibition of Cathepsin L” (J Med Chem, 2022).

Calls of active or inactive are those of the source. The calls are words filed in the database; no cut-off is given here.

In general, EC50 refers to the concentration at which the effect is half-maximal. The IC50 is the concentration at which inhibition is half-maximal. By CC50 is commonly meant the concentration giving 50% cytotoxicity.

T1 sequence (P07711 114-333 limits assumed): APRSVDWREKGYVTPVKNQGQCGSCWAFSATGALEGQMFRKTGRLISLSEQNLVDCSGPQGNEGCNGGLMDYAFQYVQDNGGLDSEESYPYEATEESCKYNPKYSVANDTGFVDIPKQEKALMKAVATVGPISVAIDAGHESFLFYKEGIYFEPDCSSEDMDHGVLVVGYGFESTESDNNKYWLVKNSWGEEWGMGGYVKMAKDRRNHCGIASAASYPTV
Sequence of Cathepsin S (P25774 whole entry): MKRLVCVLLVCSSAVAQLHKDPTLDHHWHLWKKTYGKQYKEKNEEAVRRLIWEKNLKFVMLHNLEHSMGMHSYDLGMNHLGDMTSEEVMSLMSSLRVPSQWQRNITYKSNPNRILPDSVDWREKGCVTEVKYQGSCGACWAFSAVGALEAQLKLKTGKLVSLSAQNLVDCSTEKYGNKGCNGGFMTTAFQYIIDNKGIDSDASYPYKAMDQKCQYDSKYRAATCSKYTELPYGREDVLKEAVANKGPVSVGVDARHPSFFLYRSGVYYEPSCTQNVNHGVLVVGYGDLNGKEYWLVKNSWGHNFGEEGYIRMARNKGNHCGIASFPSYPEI

The first data set has as its target T1, Procathepsin L (Homo sapiens, UniProt P07711). Put plainly: Inhibition of human recombinant Cathepsin L assessed as ratio of Kinact/Kiapp using Z-FR-AMC as substrate inubated for 30 mins by fluorometric assay.
Details: not given
For `COC1=CC(=O)N(C(=O)/C=C/[C@H](C)NC(=O)[C@H](CCc2ccccc2)NC(=O)[C@H](CC2CCCCC2)NC(=O)[C@H](C(C)C)N(C)C)[C@H]1Cc1c[nH]c2ccccc12`, the Ratio is 1.89 10^5/s/M.

A further data set deals with T2, Cathepsin B (Homo sapiens, UniProt P07858). In words: Inhibition of human recombinant Cathepsin B assessed as ratio of Kinact/Kiapp using Z-FR-AMC as substrate inubated for 30 mins by fluorometric assay.
Details: not given
In short, it runs like this: (§1)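 Human CatL, human CatB or mouse CatL at 1 nM, at 25 °C in pH 5.5 Na acetate/DTT/EDTA/NaCl buffer. Reactions held 40 μM Z-FR-AMC and 555.56 to 0.01 nM compound, in quadruplicate. Product formation was measured at 6 min intervals for 1 h and normalized to DMSO wells. kobs came from inactivation curves. kinact and KIapp were obtained by nonlinear regression of kobs = kinact[I]/(KIapp + [I]); their ratio was then calculated.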
As for `COC1=CC(=O)N(C(=O)/C=C/[C@H](C)NC(=O)[C@H](CCc2ccccc2)NC(=O)[C@H](CC2CCCCC2)NC(=O)[C@H](C(C)C)N(C)C)[C@H]1Cc1c[nH]c2ccccc12`, the Ratio was 9.65 10^3/s/M.

The target of a further data set is T3, Procathepsin L (Mus musculus) (UniProt P06797).
T3 sequence (whole entry): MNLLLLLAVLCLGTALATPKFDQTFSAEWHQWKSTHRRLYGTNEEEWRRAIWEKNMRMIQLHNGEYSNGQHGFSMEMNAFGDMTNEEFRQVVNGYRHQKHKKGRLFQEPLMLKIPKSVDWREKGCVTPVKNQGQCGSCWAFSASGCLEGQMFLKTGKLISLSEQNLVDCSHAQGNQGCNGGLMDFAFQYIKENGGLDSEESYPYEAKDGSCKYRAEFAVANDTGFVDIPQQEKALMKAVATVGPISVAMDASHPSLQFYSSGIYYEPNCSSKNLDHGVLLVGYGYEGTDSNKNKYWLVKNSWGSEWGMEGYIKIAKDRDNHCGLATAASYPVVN
Put plainly: Inhibition of mouse Cathepsin L assessed as ratio of Kinact/Kiapp using Z-FR-AMC as substrate inubated for 30 mins by fluorometric assay.
Details: not given
In short, it runs like this:
as §1
As to `COC1=CC(=O)N(C(=O)/C=C/[C@H](C)NC(=O)[C@H](CCc2ccccc2)NC(=O)[C@H](CC2CCCCC2)NC(=O)[C@H](C(C)C)N(C)C)[C@H]1Cc1c[nH]c2ccccc12`, the Ratio was 1.36 10^5/s/M.

In the next data set the test system is SARS-CoV-2. Put plainly: Antiviral activity against SARS-CoV-2 infected in human MRC5 cells expressing ACE2/TMPRSS2 assessed as inhibition of viral entry at 32 uM. It is filed as functional, organism-based. As to conditions: Severe acute respiratory syndrome coronavirus 2.
As to `COC1=CC(=O)N(C(=O)/C=C/[C@H](C)NC(=O)[C@H](CCc2ccccc2)NC(=O)[C@H](CC2CCCCC2)NC(=O)[C@H](C(C)C)N(C)C)[C@H]1Cc1c[nH]c2ccccc12`, the outcome was Active.

The next data set has as its target T2, Cathepsin B. In words: Inhibition of human recombinant Cathepsin B assessed as Kinact using Z-FR-AMC as substrate inubated for 30 mins by fluorometric assay.
Details: not given
Take `COC1=CC(=O)N(C(=O)/C=C/[C@H](C)NC(=O)[C@H](CCc2ccccc2)NC(=O)[C@H](CC2CCCCC2)NC(=O)[C@H](C(C)C)N(C)C)[C@H]1Cc1c[nH]c2ccccc12`: the Kinact was 3.35 10^-3/s.

Another data set deals with SARS-CoV-2. Put plainly: Antiviral activity against SARS-CoV-2 infected in African green monkey Vero E6 cells assessed as inhibition of viral infection pre incubated for 30 minutes followed by viral infection and measured after 72 hrs by Nucblue dye based fluorometric analysis. As to conditions: Severe acute respiratory syndrome coronavirus 2, Vero C1008. The format is functional, organism-based.
Regarding `COC1=CC(=O)N(C(=O)/C=C/[C@H](C)NC(=O)[C@H](CCc2ccccc2)NC(=O)[C@H](CC2CCCCC2)NC(=O)[C@H](C(C)C)N(C)C)[C@H]1Cc1c[nH]c2ccccc12`, the EC50 worked out at 168 nM.

Another data set deals with T4, Procathepsin L (Mus musculus, UniProt P06797).
T4 sequence (P06797 whole entry): T3 sequence (whole entry)
Put plainly: Inhibition of mouse Cathepsin L assessed as Apparent inhibition constant using Z-FR-AMC as substrate inubated for 30 mins by fluorometric assay. To be noted: read-out: Ki(app). In short, it runs like this:
as §1
Consider `COC1=CC(=O)N(C(=O)/C=C/[C@H](C)NC(=O)[C@H](CCc2ccccc2)NC(=O)[C@H](CC2CCCCC2)NC(=O)[C@H](C(C)C)N(C)C)[C@H]1Cc1c[nH]c2ccccc12`, for which the Ki came out at 16.5 nM.

A further data set addresses T5, Cathepsin K (Homo sapiens, UniProt P43235).
T5 sequence (P43235 whole entry): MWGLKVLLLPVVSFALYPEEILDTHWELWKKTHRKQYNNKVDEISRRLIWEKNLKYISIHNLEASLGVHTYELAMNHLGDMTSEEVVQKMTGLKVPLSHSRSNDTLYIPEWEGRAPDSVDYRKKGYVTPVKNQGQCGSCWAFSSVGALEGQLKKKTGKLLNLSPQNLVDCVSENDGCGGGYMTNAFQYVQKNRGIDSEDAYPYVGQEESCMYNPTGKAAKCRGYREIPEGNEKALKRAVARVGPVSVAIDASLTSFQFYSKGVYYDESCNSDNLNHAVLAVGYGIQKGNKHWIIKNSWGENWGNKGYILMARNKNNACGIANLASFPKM
In words: Inhibition of human recombinant Cathepsin K assessed remaining activity using Z-FR-AMC as substrate incubated for 30 mins by fluorometric assay.
Details: not given
In short, it runs like this:
(§2)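 Recombinant human cathepsins: L, B, V and K at 1.11 nM, S at 4.44 nM. Each was preincubated 30 min at 25 °C with 3333 to 0.006 nM compound. Z-FR-AMC was added at 40 μM final. AMC release rate over 0–30 min was compared with DMSO (ex/em 360/460). IC50 from four technical replicates.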
`COC1=CC(=O)N(C(=O)/C=C/[C@H](C)NC(=O)[C@H](CCc2ccccc2)NC(=O)[C@H](CC2CCCCC2)NC(=O)[C@H](C(C)C)N(C)C)[C@H]1Cc1c[nH]c2ccccc12`: the concentration for half-maximal inhibition (IC50) was found to be 219 nM.

Another data set has as its target T1, Procathepsin L. In words: Inhibition of human recombinant Cathepsin L assessed as Kinact using Z-FR-AMC as substrate inubated for 30 mins by fluorometric assay.
Details: not given
In short, it runs like this:
as §1
Consider `COC1=CC(=O)N(C(=O)/C=C/[C@H](C)NC(=O)[C@H](CCc2ccccc2)NC(=O)[C@H](CC2CCCCC2)NC(=O)[C@H](C(C)C)N(C)C)[C@H]1Cc1c[nH]c2ccccc12`, for which the Kinact is 5.87 10^-3/s.

In a further data set the target is T6, Cathepsin L2 (Homo sapiens, UniProt O60911).
T6 sequence (O60911 whole entry): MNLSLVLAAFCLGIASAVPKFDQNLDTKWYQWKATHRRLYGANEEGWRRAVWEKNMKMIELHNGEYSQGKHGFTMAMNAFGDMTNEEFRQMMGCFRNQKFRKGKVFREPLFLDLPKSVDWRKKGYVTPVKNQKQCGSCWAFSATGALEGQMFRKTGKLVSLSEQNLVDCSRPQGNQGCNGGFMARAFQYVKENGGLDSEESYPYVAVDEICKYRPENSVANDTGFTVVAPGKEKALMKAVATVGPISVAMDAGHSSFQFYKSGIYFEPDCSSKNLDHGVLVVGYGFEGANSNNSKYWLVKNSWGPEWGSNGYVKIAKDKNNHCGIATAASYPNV
In words: Inhibition of human recombinant Cathepsin V assessed remaining activity using Z-FR-AMC as substrate incubated for 30 mins by fluorometric assay.
Details: not given
In short, it runs like this: as §2
For the compound `COC1=CC(=O)N(C(=O)/C=C/[C@H](C)NC(=O)[C@H](CCc2ccccc2)NC(=O)[C@H](CC2CCCCC2)NC(=O)[C@H](C(C)C)N(C)C)[C@H]1Cc1c[nH]c2ccccc12`, the half-maximal inhibitory concentration (IC50) amounted to 186 nM.

The target of another data set is T3, Procathepsin L (Mus musculus). In words: Inhibition of mouse Cathepsin L assessed as Kinact using Z-FR-AMC as substrate inubated for 30 mins by fluorometric assay.
Details: not given
In short, it runs like this:
as §1
`COC1=CC(=O)N(C(=O)/C=C/[C@H](C)NC(=O)[C@H](CCc2ccccc2)NC(=O)[C@H](CC2CCCCC2)NC(=O)[C@H](C(C)C)N(C)C)[C@H]1Cc1c[nH]c2ccccc12`: the Kinact is 2.24 10^-3/s.

The next data set addresses T2, Cathepsin B. In words: Inhibition of human recombinant Cathepsin B assessed as Apparent inhibition constant using Z-FR-AMC as substrate inubated for 30 mins by fluorometric assay. To be noted: read-out: Ki(app). In short, it runs like this: as §1
On to `COC1=CC(=O)N(C(=O)/C=C/[C@H](C)NC(=O)[C@H](CCc2ccccc2)NC(=O)[C@H](CC2CCCCC2)NC(=O)[C@H](C(C)C)N(C)C)[C@H]1Cc1c[nH]c2ccccc12`, for which the Ki was found to be 347 nM.

A further data set has as its system Vero C1008. In words: Cytotoxicity against cells African green monkey Vero E6 cells incubated for 24 to 72 hrs by alamar blue assay. It is filed as toxicity, cell-based. To be noted: chlorocebus sabaeus, time 24-72 hrs. In short, it runs like this: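 VeroE6 cells in DMEM with 10% FCS were seeded at 5 × 10^4 per well. After adherence, cells were given varying compound concentrations for 24 or 72 h at 37 °C, 5% CO2. Alamar Blue HS was added for a further 2–4 h. Viability was read as fluorescence at ex/em 560/590 nm.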
For the compound `COC1=CC(=O)N(C(=O)/C=C/[C@H](C)NC(=O)[C@H](CCc2ccccc2)NC(=O)[C@H](CC2CCCCC2)NC(=O)[C@H](C(C)C)N(C)C)[C@H]1Cc1c[nH]c2ccccc12`, the cytotoxic concentration (CC50) was over 100000 nM.

Another data set deals with T2, Cathepsin B. Put plainly: Inhibition of human recombinant Cathepsin B assessed remaining activity using Z-FR-AMC as substrate incubated for 30 mins by fluorometric assay.
Details: not given
In short, it runs like this: as §2
In the case of `COC1=CC(=O)N(C(=O)/C=C/[C@H](C)NC(=O)[C@H](CCc2ccccc2)NC(=O)[C@H](CC2CCCCC2)NC(=O)[C@H](C(C)C)N(C)C)[C@H]1Cc1c[nH]c2ccccc12`, the IC50 is 47.6 nM.

A further data set has as its target Cathepsin S (Homo sapiens, UniProt P25774). In words: Inhibition of human recombinant Cathepsin S assessed remaining activity using Z-FR-AMC as substrate incubated for 30 mins by fluorometric assay.
Details: not given
In short, it runs like this: as §2
With `COC1=CC(=O)N(C(=O)/C=C/[C@H](C)NC(=O)[C@H](CCc2ccccc2)NC(=O)[C@H](CC2CCCCC2)NC(=O)[C@H](C(C)C)N(C)C)[C@H]1Cc1c[nH]c2ccccc12`, the concentration for half-maximal inhibition (IC50) came out at 60.3 nM.
